In ChEMBL document CHEMBL1128216, “Rational design and synthesis of small molecule, non-oligosaccharide selectin inhibitors: (alpha-D-mannopyranosyloxy)biphenyl-substituted carboxylic acids” (J Med Chem, 1995):
Each block holds one compound with its values, some of them ahead of it.

Tests used:
P-selectin = target: T1, P-selectin (Homo sapiens, UniProt P16109); assay: In vitro inhibitory activity against sialyl Lewis X expressing HL60 cell binding Selectin P; type: cell-based, HL-60
T1 sequence (P16109 whole entry): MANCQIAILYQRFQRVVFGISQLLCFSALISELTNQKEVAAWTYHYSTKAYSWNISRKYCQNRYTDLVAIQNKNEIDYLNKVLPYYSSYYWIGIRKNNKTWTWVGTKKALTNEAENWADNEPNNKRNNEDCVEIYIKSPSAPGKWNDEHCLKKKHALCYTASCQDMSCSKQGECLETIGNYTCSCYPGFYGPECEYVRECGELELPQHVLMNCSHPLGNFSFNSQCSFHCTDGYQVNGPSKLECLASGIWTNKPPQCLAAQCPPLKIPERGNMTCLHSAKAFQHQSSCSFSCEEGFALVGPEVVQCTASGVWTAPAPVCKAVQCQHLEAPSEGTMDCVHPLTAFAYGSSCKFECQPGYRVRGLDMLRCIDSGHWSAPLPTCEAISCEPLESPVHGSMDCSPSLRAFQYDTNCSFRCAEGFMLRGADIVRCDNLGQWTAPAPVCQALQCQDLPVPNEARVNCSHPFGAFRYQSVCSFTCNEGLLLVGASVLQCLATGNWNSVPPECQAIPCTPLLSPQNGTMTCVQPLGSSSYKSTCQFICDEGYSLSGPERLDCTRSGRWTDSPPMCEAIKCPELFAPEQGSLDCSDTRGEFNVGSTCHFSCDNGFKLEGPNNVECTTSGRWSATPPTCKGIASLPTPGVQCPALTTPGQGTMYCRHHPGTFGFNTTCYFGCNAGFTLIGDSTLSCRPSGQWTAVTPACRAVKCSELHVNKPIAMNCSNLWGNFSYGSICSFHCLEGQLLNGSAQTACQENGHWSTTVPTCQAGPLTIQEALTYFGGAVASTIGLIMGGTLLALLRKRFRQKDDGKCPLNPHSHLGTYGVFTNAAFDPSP

[1] = target: T2, E-selectin (Homo sapiens) (UniProt P16581); assay: In vitro inhibitory activity against sialyl Lewis X expressing HL60 cell binding to recombinant human E-selectin at 40 mM concentration; type: cell-based; settings: HL-60
T2 sequence (whole entry): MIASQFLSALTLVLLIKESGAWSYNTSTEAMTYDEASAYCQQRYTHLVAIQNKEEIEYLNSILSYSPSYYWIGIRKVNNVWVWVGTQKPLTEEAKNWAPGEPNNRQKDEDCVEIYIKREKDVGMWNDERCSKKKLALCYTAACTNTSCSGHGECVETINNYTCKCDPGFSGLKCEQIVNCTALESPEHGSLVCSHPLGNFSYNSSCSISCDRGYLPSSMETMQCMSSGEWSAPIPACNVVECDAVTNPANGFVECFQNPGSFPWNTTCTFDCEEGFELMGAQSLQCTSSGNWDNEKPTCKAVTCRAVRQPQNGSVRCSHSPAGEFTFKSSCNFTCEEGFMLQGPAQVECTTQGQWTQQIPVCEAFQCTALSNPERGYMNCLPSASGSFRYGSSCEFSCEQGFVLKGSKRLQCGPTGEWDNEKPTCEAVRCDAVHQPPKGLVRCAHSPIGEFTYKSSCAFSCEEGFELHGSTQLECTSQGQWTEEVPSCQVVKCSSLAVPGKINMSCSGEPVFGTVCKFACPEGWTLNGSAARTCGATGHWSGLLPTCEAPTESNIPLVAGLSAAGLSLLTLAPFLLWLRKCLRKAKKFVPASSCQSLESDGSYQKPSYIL
In short: (§1)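 Human E-selectin (lectin, EGF and two complement repeats) fused to mouse IgG was captured on anti-mouse IgG magnetic beads overnight at 4 °C. Wells were pre-blocked with 3% BSA/PBS. Compound in PBS was mixed with calcein-labelled HL60 cells (10⁷/mL, RPMI 1640 + 10% FCS) and beads (4 × 10⁶/mL) for 10 min at room temperature. Unbound cells were removed magnetically with two PBS washes, and bound cells were lysed in 1% NP40.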

E-selectin = target: T3, E-selectin (Homo sapiens, UniProt P16581); assay: In vitro inhibition of HL60 (human leukemia) cell binding to human recombinant e-selectin.; type: cell-based, HL-60; in short: as §1
T3 sequence (P16581 whole entry): T2 sequence (whole entry)

[2] = target: T4, P-selectin (Homo sapiens) (UniProt P16109); assay: In vitro inhibitory activity against sialyl Lewis X expressing HL60 cell binding Selectin P at 20 mM concentration; type: cell-based; settings: HL-60
T4 sequence (whole entry): T1 sequence (P16109 whole entry)

[3] = target: T5, L-selectin (Mus musculus) (UniProt P18337); assay: In vitro inhibitory activity against sialyl Lewis X expressing HL60 cell binding to Selectin L at 6 mM concentration; type: cell-based; settings: HL-60
T5 sequence (whole entry): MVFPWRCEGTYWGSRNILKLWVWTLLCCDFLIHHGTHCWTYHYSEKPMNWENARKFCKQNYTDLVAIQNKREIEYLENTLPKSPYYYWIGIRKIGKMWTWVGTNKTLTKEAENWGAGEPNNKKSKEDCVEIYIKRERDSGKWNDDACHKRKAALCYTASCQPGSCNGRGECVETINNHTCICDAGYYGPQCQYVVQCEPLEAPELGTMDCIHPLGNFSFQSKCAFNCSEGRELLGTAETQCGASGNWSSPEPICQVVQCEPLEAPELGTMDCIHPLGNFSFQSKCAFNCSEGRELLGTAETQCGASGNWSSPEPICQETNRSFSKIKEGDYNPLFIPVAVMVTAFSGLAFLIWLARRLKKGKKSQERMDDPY

[4] = target: T2, E-selectin (Homo sapiens); assay: In vitro inhibitory activity against sialyl Lewis X expressing HL60 cell binding to recombinant human E-selectin at 1 mM concentration; type: cell-based; settings: HL-60; in short: as §1
[5] = target: T5, L-selectin (Mus musculus); assay: In vitro inhibitory activity against sialyl Lewis X expressing HL60 cell binding Selectin L at 6 mM concentration; type: cell-based; settings: HL-60
[6] = target: T5, L-selectin (Mus musculus); assay: In vitro inhibitory activity against sialyl Lewis X expressing HL60 cell binding Selectin L at 1 mM concentration; type: cell-based; settings: HL-60
[7] = target: T5, L-selectin (Mus musculus); assay: In vitro inhibitory activity against sialyl Lewis X expressing HL60 cell binding to Selectin L at 8 mM concentration; type: cell-based; settings: HL-60
[8] = target: T4, P-selectin (Homo sapiens); assay: In vitro inhibitory activity against sialyl Lewis X expressing HL60 cell binding Selectin P at 25 mM concentration; type: cell-based; settings: HL-60
L-selectin = target: T6, L-selectin (Mus musculus, UniProt P18337); assay: In vitro inhibitory activity against sialyl Lewis X expressing HL60 cell binding Selectin L; type: cell-based, HL-60
T6 sequence (P18337 whole entry): T5 sequence (whole entry)

[9] = target: T5, L-selectin (Mus musculus); assay: In vitro inhibitory activity against sialyl Lewis X expressing HL60 cell binding to Selectin L at 7 mM concentration; type: cell-based; settings: HL-60
[10] = target: T2, E-selectin (Homo sapiens); assay: In vitro inhibitory activity against sialyl Lewis X expressing HL60 cell binding to recombinant human E-selectin at 6 mM concentration; type: cell-based; settings: HL-60; in short: as §1
[11] = target: T5, L-selectin (Mus musculus); assay: In vitro inhibitory activity against sialyl Lewis X expressing HL60 cell binding to L-selectin at 6 mM concentration; type: cell-based; settings: HL-60

SMILES: CC(C(=O)O)c1cccc(-c2ccccc2O[C@H]2O[C@H](CO)[C@@H](O)[C@@H](O)[C@@H]2O)c1 (stereo in doubt; 9r) [listing 1 of 2 here]
IC50 (P-selectin): 20 mM

SMILES: O=C(O)CNC(=O)c1ccc(-c2ccccc2O[C@H]2O[C@H](CO)[C@@H](O)[C@@H](O)[C@@H]2O)cc1
IC50 (E-selectin): 4.6 mM
inhibition [2]: 0%
inhibition [3]: 0%

SMILES: O=C(O)CCNC(=O)c1ccc(-c2ccccc2O[C@H]2O[C@H](CO)[C@@H](O)[C@@H](O)[C@@H]2O)cc1
IC50 (E-selectin): 36 mM
inhibition [6]: 0%

SMILES: O=C(O)Cc1ccc(-c2ccccc2O[C@H]2O[C@H](CO)[C@@H](O)[C@@H](O)[C@@H]2O)cc1
IC50 (E-selectin): 2.6 mM
inhibition [2]: 0%
inhibition [3]: 0%

SMILES: CCOP(=O)(O)CCCc1cccc(-c2ccccc2O[C@H]2O[C@H](CO)[C@@H](O)[C@@H](O)[C@@H]2O)c1
IC50 (E-selectin): 34.4 mM
IC50 (P-selectin): 12.4 mM

SMILES: CC(C(=O)O)c1cccc(-c2ccccc2O[C@H]2O[C@H](CO)[C@@H](O)[C@@H](O)[C@@H]2O)c1 (stereo in doubt; 9r) [listing 2 of 2 here]
inhibition [1]: 0%
inhibition [3]: 40%

SMILES: O=C(O)COc1ccc(-c2ccccc2O[C@H]2O[C@H](CO)[C@@H](O)[C@@H](O)[C@@H]2O)cc1
IC50 (E-selectin): 6.1 mM
inhibition [11]: 20%
IC50 (P-selectin): 20 mM

More lines, now with the values ahead:

inhibition [1]: 17%
SMILES: OC[C@H]1O[C@H](Oc2ccccc2-c2cccc(Cc3nnn[nH]3)c2)[C@@H](O)[C@H](O)[C@@H]1O

inhibition [4]: 14%
inhibition [5]: 0%
inhibition [2]: 5%
SMILES: O=C(N[C@H](Cc1ccccc1)C(=O)O)c1cccc(-c2ccccc2O[C@H]2O[C@H](CO)[C@@H](O)[C@@H](O)[C@@H]2O)c1

inhibition [7]: 0%
IC50 (E-selectin): 20 mM
inhibition [8]: 20%
SMILES: O=C(O)COc1ccccc1-c1ccccc1O[C@H]1O[C@H](CO)[C@@H](O)[C@@H](O)[C@@H]1O

IC50 (E-selectin): 2 mM
IC50 (L-selectin): 1 mM
IC50 (P-selectin): 2.6 mM
SMILES: O=C(O)Cc1cccc(-c2ccccc2O[C@H]2O[C@H](CO)[C@@H](O)[C@@H](O)[C@@H]2O)c1

IC50 (E-selectin): 14.6 mM
inhibition [9]: 0%
inhibition [2]: 0%
SMILES: O=C(O)c1ccc(-c2ccccc2O[C@H]2O[C@H](CO)[C@@H](O)[C@@H](O)[C@@H]2O)cc1

IC50 (E-selectin): 20 mM
SMILES: O=S(=O)(O)CCc1cccc(-c2ccccc2O[C@H]2O[C@H](CO)[C@@H](O)[C@@H](O)[C@@H]2O)c1

inhibition [10]: 0%
SMILES: O=C(O)C(=O)Nc1cccc(-c2ccccc2O[C@H]2O[C@H](CO)[C@@H](O)[C@@H](O)[C@@H]2O)c1

IC50 (E-selectin): 14 mM
SMILES: Cc1ccc(O[C@H]2O[C@H](CO)[C@@H](O)[C@@H](O)[C@@H]2O)c(-c2cccc(OCC(=O)O)c2)c1
